Assay type in all cases: functional
Test [1] relates to Staphylococcus aureus. The experiment in a line: Antibacterial activity against Staphylococcus aureus 209PJC after 24 hrs. The procedure, abridged:
(§1)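 Value is the minimal inhibitory concentration (MIC) against the test organism, read after 24 h of incubation.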

For test [2], the system named is Staphylococcus aureus. As to the kind of experiment: Antibacterial activity against methicillin-resistant Staphylococcus aureus 97-115 after 24 hrs. The procedure, abridged: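 Read-out is the minimal inhibitory concentration (MIC), taken after 24 h incubation with the test organism.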
Test [3] concerns Escherichia coli. The experiment in a line: Antibacterial activity against Escherichia coli NIHJ JC-2 after 24 hrs. The method in brief: as §1
For test [4], the system named is Pseudomonas aeruginosa. The experiment in a line: Antibacterial activity against Pseudomonas aeruginosa PAO1. The procedure, abridged: as §1
Test [5] relates to Escherichia coli. As to the kind of experiment: Bactericidal activity against Escherichia coli NIHJ JC-2 preincubated for 1 min before addition of growth medium measured after 40 to 48 hrs.
The subject of test [6] is Staphylococcus aureus. As to the kind of experiment: Bactericidal activity against Staphylococcus aureus 209PJC preincubated for 5 mins before addition of growth medium measured after 40 to 48 hrs.
The subject of test [7] is Pseudomonas aeruginosa. The experiment in a line: Bactericidal activity against Pseudomonas aeruginosa PAO1 preincubated for 5 mins before addition of growth medium measured after 40 to 48 hrs.
The subject of test [8] is Staphylococcus aureus. The experiment in a line: Bactericidal activity against methicillin-resistant Staphylococcus aureus 97-115 preincubated for 5 mins before addition of growth medium measured after 40 to 48 hrs. The procedure, abridged:
(§2)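 Read-out is the minimal bactericidal concentration (MBC), taken after 1, 3 and 5 min contact of compound with the test organism.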

In test [9] the test system is Escherichia coli. The experiment in a line: Bactericidal activity against Escherichia coli NIHJ JC-2 preincubated for 5 mins before addition of growth medium measured after 40 to 48 hrs.
Test [10] relates to Pseudomonas aeruginosa. As to the kind of experiment: Bactericidal activity against Pseudomonas aeruginosa PAO1 preincubated for 1 min before addition of growth medium measured after 40 to 48 hrs.
Test [11] relates to Escherichia coli. The experiment in a line: Bactericidal activity against Escherichia coli NIHJ JC-2 preincubated for 3 mins before addition of growth medium measured after 40 to 48 hrs.
Test [12] concerns Staphylococcus aureus. The experiment in a line: Bactericidal activity against methicillin-resistant Staphylococcus aureus 97-115 preincubated for 3 mins before addition of growth medium measured after 40 to 48 hrs. The method in brief: as §2
Test [13] has as its system Staphylococcus aureus. As to the kind of experiment: Bactericidal activity against Staphylococcus aureus 209PJC preincubated for 1 min before addition of growth medium measured after 40 to 48 hrs.
Test [14] relates to Staphylococcus aureus. The experiment in a line: Bactericidal activity against Staphylococcus aureus 209PJC preincubated for 3 mins before addition of growth medium measured after 40 to 48 hrs.
Test [15] deals with Pseudomonas aeruginosa. The experiment in a line: Bactericidal activity against Pseudomonas aeruginosa PAO1 preincubated for 3 mins before addition of growth medium measured after 40 to 48 hrs.
Test [16] has as its system Staphylococcus aureus. The experiment in a line: Bactericidal activity against methicillin-resistant Staphylococcus aureus 97-115 preincubated for 1 min before addition of growth medium measured after 40 to 48 hrs. The procedure, abridged: as §2

SMILES strings stand for the structures. Some results are limits rather than exact numbers.

Take `CC(=O)O.CCCCCCCCCCNC1=NC(C)(C)NC(Nc2ccccc2)=N1`: the MIC (in general, the lowest concentration that inhibits growth of the organism) against Staphylococcus aureus [1] turned out to be 0.4 µg/mL; against Staphylococcus aureus [2], 0.4 µg/mL; in the test with Escherichia coli [3], 12.5 µg/mL; in the test on Pseudomonas aeruginosa [4] it was 100 µg/mL.
As to `CC(=O)O.CCCCCCCCNC1=NC(C)(C)NC(NCc2ccccc2)=N1`, the MIC was 0.8 µg/mL against Staphylococcus aureus [1], 1.6 µg/mL against Staphylococcus aureus [2], 12.5 µg/mL in the test with Escherichia coli [3] and 25 µg/mL in the test on Pseudomonas aeruginosa [4]. The MBC (as a rule, the lowest tested concentration that kills the bacteria rather than only halting them) in the test with Escherichia coli [5] was determined as 12.5 µg/mL; against Staphylococcus aureus [6], 6.3 µg/mL; with Pseudomonas aeruginosa [7], 12.5 µg/mL; against Staphylococcus aureus [8] it was 50 µg/mL; against Escherichia coli [9], 6.3 µg/mL; against Pseudomonas aeruginosa [10] it was 25 µg/mL. For the same molecule, the MBC with Escherichia coli [11] was 6.3 µg/mL; against Staphylococcus aureus [12], 50 µg/mL; against Staphylococcus aureus [13] it was 25 µg/mL; against Staphylococcus aureus [14], 12.5 µg/mL; with Pseudomonas aeruginosa [15] it was 12.5 µg/mL; against Staphylococcus aureus [16] it was > 50 µg/mL.
With `CC(=O)O.CCCCCCCCCCNC1=NC(C)(C)NC(NCc2ccc(C)cc2)=N1`, the MIC turned out to be 0.8 µg/mL in the test on Staphylococcus aureus [1], 0.8 µg/mL against Staphylococcus aureus [2], 100 µg/mL in the test on Escherichia coli [3] and 100 µg/mL against Pseudomonas aeruginosa [4].
For the molecule `CCCCCCCCCNC1=NC(C)(C)NC(NCc2ccc(OC)cc2)=N1.CS(=O)(=O)O`, the MIC against Staphylococcus aureus [1] came out at 0.8 µg/mL; against Staphylococcus aureus [2], 1.6 µg/mL; with Escherichia coli [3], 25 µg/mL; in the test with Pseudomonas aeruginosa [4] it was 50 µg/mL. The MBC with Escherichia coli [5] was 12.5 µg/mL; with Staphylococcus aureus [6], 3.1 µg/mL; against Pseudomonas aeruginosa [7] it was 12.5 µg/mL; against Staphylococcus aureus [8] it was > 100 µg/mL; against Escherichia coli [9] it was 3.1 µg/mL; in the test on Pseudomonas aeruginosa [10], 25 µg/mL. In addition, the minimal bactericidal concentration (MBC) is 6.3 µg/mL with Escherichia coli [11]; > 100 µg/mL with Staphylococcus aureus [12]; 6.3 µg/mL with Staphylococcus aureus [13]; 6.3 µg/mL with Staphylococcus aureus [14]; 12.5 µg/mL with Pseudomonas aeruginosa [15]; > 100 µg/mL against Staphylococcus aureus [16].
As for `CC(=O)O.CCCCCCCCCNC1=NC(C)(C)NC(NCc2ccccc2)=N1`, the MIC in the test with Staphylococcus aureus [1] amounted to 0.8 µg/mL; with Staphylococcus aureus [2], 1.6 µg/mL; against Escherichia coli [3], 12.5 µg/mL; with Pseudomonas aeruginosa [4], 12.5 µg/mL. Also, the MBC stood at 6.3 µg/mL against Escherichia coli [5]; 6.3 µg/mL against Staphylococcus aureus [6]; 3.1 µg/mL against Pseudomonas aeruginosa [7]; 6.3 µg/mL in the test with Staphylococcus aureus [8]; 3.1 µg/mL against Escherichia coli [9]; 6.3 µg/mL with Pseudomonas aeruginosa [10]. Further, the minimum bactericidal concentration (MBC) against Escherichia coli [11] was determined as 6.3 µg/mL; in the test with Staphylococcus aureus [12], 6.3 µg/mL; in the test with Staphylococcus aureus [13], 12.5 µg/mL; against Staphylococcus aureus [14], 6.3 µg/mL; in the test with Pseudomonas aeruginosa [15] it was 3.1 µg/mL; in the test on Staphylococcus aureus [16], 12.5 µg/mL.
As for `CC(=O)O.CCCCCCCCCCNC1=NC(C)(C)NC(NCCc2ccccc2)=N1`, the MIC in the test on Staphylococcus aureus [1] amounted to 0.8 µg/mL; against Staphylococcus aureus [2], 0.8 µg/mL; with Escherichia coli [3], 25 µg/mL; against Pseudomonas aeruginosa [4], 25 µg/mL. Besides, the MBC in the test on Escherichia coli [5] was 12.5 µg/mL; against Staphylococcus aureus [6], 12.5 µg/mL; against Pseudomonas aeruginosa [7], 12.5 µg/mL; in the test on Staphylococcus aureus [8], > 50 µg/mL; in the test on Escherichia coli [9] it was 12.5 µg/mL; in the test on Pseudomonas aeruginosa [10] it was 25 µg/mL. Besides, the MBC against Escherichia coli [11] was 12.5 µg/mL; in the test on Staphylococcus aureus [12], > 50 µg/mL; against Staphylococcus aureus [13], 50 µg/mL; in the test on Staphylococcus aureus [14], 12.5 µg/mL; in the test on Pseudomonas aeruginosa [15] it was 12.5 µg/mL; against Staphylococcus aureus [16], > 50 µg/mL.
For the molecule `CC(=O)O.CCCCCCCNC1=NC(C)(C)NC(NCc2ccc(C)cc2)=N1`, the MIC came out at 0.8 µg/mL with Staphylococcus aureus [1], 1.6 µg/mL against Staphylococcus aureus [2], 25 µg/mL in the test on Escherichia coli [3] and 50 µg/mL against Pseudomonas aeruginosa [4]. Besides, the MBC against Escherichia coli [5] stood at 25 µg/mL; in the test on Staphylococcus aureus [6], 12.5 µg/mL; against Pseudomonas aeruginosa [7], 12.5 µg/mL; in the test on Staphylococcus aureus [8] it was 50 µg/mL; against Escherichia coli [9], 12.5 µg/mL; in the test with Pseudomonas aeruginosa [10] it was 25 µg/mL. For the same molecule, the MBC in the test on Escherichia coli [11] came out at 12.5 µg/mL; in the test on Staphylococcus aureus [12], 50 µg/mL; in the test on Staphylococcus aureus [13] it was 25 µg/mL; in the test on Staphylococcus aureus [14] it was 12.5 µg/mL; in the test on Pseudomonas aeruginosa [15], 12.5 µg/mL; against Staphylococcus aureus [16], 50 µg/mL.
With `CC(=O)O.CCCCCCCCCCCNC1=NC(C)(C)NC(NCc2ccc(OC)cc2)=N1`, the MIC was determined as 0.4 µg/mL against Staphylococcus aureus [1], 0.8 µg/mL in the test on Staphylococcus aureus [2], 100 µg/mL against Escherichia coli [3] and 100 µg/mL against Pseudomonas aeruginosa [4].
Regarding `CC(=O)O.CCCCCCCCCCNC1=NC(C)(C)NC(NCc2ccc(OC)cc2)=N1`, the minimal inhibitory concentration (MIC) against Staphylococcus aureus [1] was 0.4 µg/mL; with Staphylococcus aureus [2], 0.8 µg/mL; in the test with Escherichia coli [3], 25 µg/mL; in the test with Pseudomonas aeruginosa [4], 50 µg/mL. Further, the MBC against Escherichia coli [5] turned out to be 12.5 µg/mL; against Staphylococcus aureus [6], 3.1 µg/mL; against Pseudomonas aeruginosa [7] it was 3.1 µg/mL; with Staphylococcus aureus [8], 6.3 µg/mL; in the test with Escherichia coli [9], 6.3 µg/mL; against Pseudomonas aeruginosa [10], 12.5 µg/mL. Besides, the MBC came to 6.3 µg/mL in the test with Escherichia coli [11]; 6.3 µg/mL against Staphylococcus aureus [12]; 12.5 µg/mL against Staphylococcus aureus [13]; 6.3 µg/mL against Staphylococcus aureus [14]; 3.1 µg/mL with Pseudomonas aeruginosa [15]; 25 µg/mL in the test with Staphylococcus aureus [16].
